Measured values taken from PMC11000255 (Journal of the American Chemical Society, 2024).

Legend:
[1] = molecular target: prohibitin-2 (PHB2) (Homo sapiens, UniProt Q99623); test: TMT18plex lysine ligandability profiling, PHB2; format: binding; conditions: 100 μM, 8 h, breast cancer cells
How it was run: (§1)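 Live MDA-MB-231 or MDA-MB-436 breast cancer cells were exposed to the test compound (100 µM, 8 h) or DMSO vehicle. Lysates (soluble and insoluble fractions) were chased with a desthiobiotin-tagged lysine-specific STP ester probe, trypsin-digested, streptavidin-enriched and quantified by TMTpro-18plex. Lysines had to be quantified in all biological triplicates and TMT channels. A lysine counted as liganded at ≥60% loss of probe enrichment relative to DMSO.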

[2] = molecular target: stathmin (STMN1) (Homo sapiens, UniProt P16949); test: TMT18plex lysine ligandability profiling, STMN1; format: binding; conditions: 100 μM, 8 h, breast cancer cells
Chain of stathmin (STMN1) (P16949 whole entry): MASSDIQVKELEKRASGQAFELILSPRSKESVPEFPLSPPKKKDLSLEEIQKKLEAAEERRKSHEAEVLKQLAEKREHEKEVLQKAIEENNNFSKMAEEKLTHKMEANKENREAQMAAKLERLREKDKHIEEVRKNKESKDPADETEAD
How it was run: as §1

[3] = molecular target: mitochondrial citrate synthase (CS) (Homo sapiens, UniProt O75390); test: TMT18plex lysine ligandability profiling, CS; format: binding; conditions: MDA-MB-231 cells
Chain of mitochondrial citrate synthase (CS) (O75390 28-466): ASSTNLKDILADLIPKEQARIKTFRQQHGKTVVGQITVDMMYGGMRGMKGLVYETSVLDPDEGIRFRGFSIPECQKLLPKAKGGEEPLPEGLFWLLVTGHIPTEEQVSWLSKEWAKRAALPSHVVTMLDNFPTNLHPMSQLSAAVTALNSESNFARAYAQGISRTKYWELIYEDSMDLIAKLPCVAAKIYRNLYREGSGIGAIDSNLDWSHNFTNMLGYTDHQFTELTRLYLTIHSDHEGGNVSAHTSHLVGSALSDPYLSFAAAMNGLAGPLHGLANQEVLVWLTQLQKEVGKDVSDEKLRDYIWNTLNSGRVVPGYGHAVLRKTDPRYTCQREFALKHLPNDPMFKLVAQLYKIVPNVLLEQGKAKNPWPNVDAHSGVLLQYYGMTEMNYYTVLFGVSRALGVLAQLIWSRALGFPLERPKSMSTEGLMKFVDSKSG
How it was run: as §1

[4] = tested on: MDA-MB-231 cells; test: in-gel fluorescence profiling of clickable probes; format: cell-based, human; conditions: in MDA-MB-231 cells
[5] = molecular target: annexin A4 (ANXA4) (Homo sapiens, UniProt P09525); test: TMT18plex lysine ligandability profiling, ANXA4; format: binding; conditions: liganded = ≥60% reduction in probe enrichment; single meroterpenoid
Chain of annexin A4 (ANXA4) (P09525 whole entry): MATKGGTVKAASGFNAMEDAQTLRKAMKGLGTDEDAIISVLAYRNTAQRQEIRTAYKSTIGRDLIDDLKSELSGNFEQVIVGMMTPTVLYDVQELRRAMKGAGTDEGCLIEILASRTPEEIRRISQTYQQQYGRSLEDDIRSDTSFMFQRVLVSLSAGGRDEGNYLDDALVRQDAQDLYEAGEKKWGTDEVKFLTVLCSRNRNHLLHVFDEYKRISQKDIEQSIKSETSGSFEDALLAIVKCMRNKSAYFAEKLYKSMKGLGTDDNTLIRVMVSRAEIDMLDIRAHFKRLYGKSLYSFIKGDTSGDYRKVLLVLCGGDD
How it was run: as §1

[6] = format: physicochemical; conditions: excess of butylamine; for fold increased half-life / diminished rate compared to salicylaldehyde: vs salicylaldehyde
[7] = ionization constants; format: physicochemical
[8] = molecular target: transthyretin (TTR) (Homo sapiens, UniProt P02766); test: TMT18plex lysine ligandability profiling, TTR; format: binding; conditions: liganded = ≥60% reduction in probe enrichment; single meroterpenoid
How it was run: as §1

[9] = molecular target: T1, ABHD12 (Homo sapiens, UniProt Q8N2K0); test: TMT18plex lysine ligandability profiling, ABHD12; format: binding; conditions: both MDA-MB-231 and MDA-MB-436 cell lines
T1 sequence (Q8N2K0 1-398): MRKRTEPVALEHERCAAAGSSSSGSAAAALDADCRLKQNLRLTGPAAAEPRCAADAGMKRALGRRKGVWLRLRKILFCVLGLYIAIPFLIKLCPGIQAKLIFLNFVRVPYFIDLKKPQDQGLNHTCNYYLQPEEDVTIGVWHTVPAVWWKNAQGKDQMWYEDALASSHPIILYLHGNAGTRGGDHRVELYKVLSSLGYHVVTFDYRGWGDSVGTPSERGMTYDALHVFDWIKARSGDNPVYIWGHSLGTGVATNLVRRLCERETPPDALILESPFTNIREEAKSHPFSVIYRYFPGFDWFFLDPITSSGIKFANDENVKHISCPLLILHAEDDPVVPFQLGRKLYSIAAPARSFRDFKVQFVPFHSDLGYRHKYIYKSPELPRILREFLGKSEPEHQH
How it was run: as §1

[10] = molecular target: T2, WT-ABHD12 (Homo sapiens, UniProt Q8N2K0); test: LC/MS-based LPS hydrolysis assay, WT-ABHD12 in HEK293T cell lysates; format: biochemical
T2 sequence (Q8N2K0 1-398): T1 sequence (Q8N2K0 1-398)
How it was run: (§2)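 Recombinant ABHD12 (WT, S246A and K373 mutants) was expressed in HEK293T cells and used as cell lysate. Lysate was preincubated with the test compound (single-point 100 µM, or a dose series; 1 h, 37 °C), then given 17:1 LPS substrate (100 µM, 20 min, 37 °C).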

[11] = molecular target: K373R-ABHD12 (Homo sapiens, UniProt Q8N2K0, K373R); test: LC/MS-based LPS hydrolysis assay, K373R-ABHD12 in HEK293T cell lysates; format: biochemical
Chain of K373R-ABHD12 (Q8N2K0 whole entry K373R): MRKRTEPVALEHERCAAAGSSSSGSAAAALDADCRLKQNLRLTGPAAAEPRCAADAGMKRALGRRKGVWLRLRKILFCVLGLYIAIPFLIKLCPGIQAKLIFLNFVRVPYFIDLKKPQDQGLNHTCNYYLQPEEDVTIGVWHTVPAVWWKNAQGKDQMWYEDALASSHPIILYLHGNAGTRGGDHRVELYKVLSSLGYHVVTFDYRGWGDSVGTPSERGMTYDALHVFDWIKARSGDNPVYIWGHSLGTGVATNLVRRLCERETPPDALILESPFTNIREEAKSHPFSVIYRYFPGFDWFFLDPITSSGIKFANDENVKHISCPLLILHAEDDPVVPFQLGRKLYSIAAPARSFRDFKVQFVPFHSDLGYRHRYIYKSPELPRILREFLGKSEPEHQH
How it was run: as §2

[12] = molecular target: T1, ABHD12; test: immunoblot analysis of high-molecular-weight ABHD12 aggregates; conditions: recombinant ABHD12, immunoblot
How it was run: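 Flag-tagged WT and K373R ABHD12 expressed recombinantly in HEK293T cells; lysates treated with increasing test compound, then labeled with TAMRA-FP. Read-out by in-gel fluorescence plus Western blot, tracking monomeric and high-molecular-weight ABHD12 bands.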

[13] = tested on: MDA-MB-231 cells; test: untargeted lipidomics profiling of treated cells; format: cell-based, human; conditions: 100 μM, 8 h
[14] = molecular target: WT-IDH2 (Homo sapiens, UniProt P48735); test: oxidative IDH2 activity; format: biochemical
Chain of WT-IDH2 (P48735 40-452): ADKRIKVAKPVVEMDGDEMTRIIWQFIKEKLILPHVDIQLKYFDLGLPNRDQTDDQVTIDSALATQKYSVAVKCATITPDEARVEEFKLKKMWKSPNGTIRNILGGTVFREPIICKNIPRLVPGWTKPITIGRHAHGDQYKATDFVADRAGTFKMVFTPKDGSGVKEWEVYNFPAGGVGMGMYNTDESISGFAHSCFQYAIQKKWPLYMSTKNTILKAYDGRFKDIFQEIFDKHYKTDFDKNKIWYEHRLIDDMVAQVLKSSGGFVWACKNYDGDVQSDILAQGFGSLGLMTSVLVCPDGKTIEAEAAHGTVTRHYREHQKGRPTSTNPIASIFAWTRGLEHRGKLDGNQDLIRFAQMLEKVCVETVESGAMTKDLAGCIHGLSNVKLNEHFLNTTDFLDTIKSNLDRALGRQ
How it was run: (§3)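 HEK293T lysates expressed recombinant IDH2: WT, K299 mutants, K413R, or double K299R/K413R. Lysate was preincubated with the test compound (single-point 100 µM, or a dose series; 1 h, 37 °C). α-KG production from D-(+)-threo-isocitrate (1.3 mM, 1 h, 25 °C) was measured.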

[15] = molecular target: K299R-IDH2 (Homo sapiens, UniProt P48735, K299R); test: oxidative IDH2 activity, K299R-IDH2 in HEK293T cell lysates; format: biochemical
Chain of K299R-IDH2 (P48735 40-452 K299R): as the sequence (P48735 40-452) above, with K260R counted along it
How it was run: as §3

[16] = molecular target: K413R-IDH2 (Homo sapiens, UniProt P48735, K413R); test: oxidative IDH2 activity, K413R-IDH2 in HEK293T cell lysates; format: biochemical
Chain of K413R-IDH2 (P48735 40-452 K413R): as the sequence (P48735 40-452) above, with K374R counted along it
How it was run: as §3

[17] = molecular target: K299R/K413R-IDH2 (Homo sapiens, UniProt P48735, K299R/K413R); test: oxidative IDH2 activity, K299R/K413R-IDH2 in HEK293T cell lysates; format: biochemical
Chain of K299R/K413R-IDH2 (P48735 40-452 K299R/K413R): as the sequence (P48735 40-452) above, with K260R, K374R counted along it

[18] = molecular target: R140Q-IDH2 (Homo sapiens, UniProt P48735, R140Q); test: reductive activity; format: biochemical
Chain of R140Q-IDH2 (P48735 40-452 R140Q): as the sequence (P48735 40-452) above, with R101Q counted along it
How it was run: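 Lysates of HEK293T cells expressed recombinant R140Q-IDH2, alone or with K299R or K299R/K413R added. Lysate was preincubated with the test compound (single-point 100 µM, or a dose series; 2 h, 20 °C). 2-HG production from α-KG substrate (0.6 mM, 1 h, 25 °C) was measured.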

[19] = molecular target: IDH2 (Homo sapiens, UniProt P48735); test: immunoblotting analysis of IDH2 homodimerization
Chain of IDH2 (P48735 40-452): as the sequence (P48735 40-452) above
How it was run: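 Flag-tagged WT- and R140Q-IDH2, with K299 and K413 mutants, were recombinantly expressed in HEK293T cells. Lysates were treated with the test compound, and IDH2 homodimer formation was read by immunoblot.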

[20] = molecular target: WT-PFKM (Homo sapiens, UniProt P08237); test: F6P phosphorylation assay, WT-PFKM in HEK293T cell lysates; format: biochemical
Chain of WT-PFKM (P08237 whole entry): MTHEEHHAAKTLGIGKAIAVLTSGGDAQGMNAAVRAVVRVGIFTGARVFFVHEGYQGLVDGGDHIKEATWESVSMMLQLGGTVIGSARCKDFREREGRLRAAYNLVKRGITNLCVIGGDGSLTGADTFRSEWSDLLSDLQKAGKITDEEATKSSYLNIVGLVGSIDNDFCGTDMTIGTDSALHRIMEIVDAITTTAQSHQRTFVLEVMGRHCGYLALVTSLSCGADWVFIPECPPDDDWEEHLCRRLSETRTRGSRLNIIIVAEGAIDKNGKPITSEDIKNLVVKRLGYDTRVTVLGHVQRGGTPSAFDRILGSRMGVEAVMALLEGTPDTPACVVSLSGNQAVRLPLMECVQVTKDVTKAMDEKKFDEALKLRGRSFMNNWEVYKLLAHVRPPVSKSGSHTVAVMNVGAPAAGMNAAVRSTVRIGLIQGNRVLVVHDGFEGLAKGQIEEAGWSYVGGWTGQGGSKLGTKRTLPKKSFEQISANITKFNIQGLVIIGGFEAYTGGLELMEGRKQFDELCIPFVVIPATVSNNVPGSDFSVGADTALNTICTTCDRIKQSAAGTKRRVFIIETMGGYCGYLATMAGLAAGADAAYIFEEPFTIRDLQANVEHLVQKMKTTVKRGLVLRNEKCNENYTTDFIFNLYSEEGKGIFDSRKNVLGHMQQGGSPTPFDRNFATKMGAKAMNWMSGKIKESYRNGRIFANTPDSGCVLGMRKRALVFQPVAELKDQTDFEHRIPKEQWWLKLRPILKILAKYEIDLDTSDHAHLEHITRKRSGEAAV
How it was run: (§4)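 Epitope-tagged WT-PFKM or K678R-PFKM was recombinantly expressed in HEK293T cells and used as lysate. Lysate was preincubated with the test compound (single-point 100 µM, or a dose series; 2 h, 37 °C).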

[21] = molecular target: K678R-PFKM (Homo sapiens, UniProt P08237, K678R); test: F6P phosphorylation assay, K678R-PFKM in HEK293T cell lysates; format: biochemical
Chain of K678R-PFKM (P08237 whole entry K678R): as the sequence (P08237 whole entry) above, with K678R counted along it
How it was run: as §4

[22] = phenolic core of ubiquinol; cited from earlier work
[23] = molecular target: OCIAD2 (Homo sapiens, UniProt Q56VL3); test: TMT18plex lysine ligandability profiling, OCIAD2; format: binding; conditions: 100 μM, 8 h
Chain of OCIAD2 (Q56VL3 whole entry): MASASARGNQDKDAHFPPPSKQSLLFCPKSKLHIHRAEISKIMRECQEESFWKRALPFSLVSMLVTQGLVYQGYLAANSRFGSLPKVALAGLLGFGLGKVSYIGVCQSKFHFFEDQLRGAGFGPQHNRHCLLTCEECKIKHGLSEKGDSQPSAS
How it was run: as §1

Chain of prohibitin-2 (PHB2) (Q99623 whole entry): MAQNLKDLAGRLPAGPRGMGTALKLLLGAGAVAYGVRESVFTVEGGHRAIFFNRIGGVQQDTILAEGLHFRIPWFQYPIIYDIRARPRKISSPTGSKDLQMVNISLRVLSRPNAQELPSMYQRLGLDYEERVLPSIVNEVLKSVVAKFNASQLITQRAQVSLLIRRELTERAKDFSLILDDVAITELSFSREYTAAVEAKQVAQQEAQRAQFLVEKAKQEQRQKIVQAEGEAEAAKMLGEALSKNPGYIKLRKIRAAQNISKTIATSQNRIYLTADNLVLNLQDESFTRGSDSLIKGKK

What does the source list for CC(C)CC(=O)c1c(O)c(C=O)c2c(c1O)C[C@H]1C[C@H]3C[C@H](C3(C)C)[C@@]1(C)O2 [(−)-euglobal-G2]?
ligandability of K24 in PHB2 [1]: 61%; ligandability of K128 in STMN1 [2]: 11%

Which “engagement of K76 in CS” value [3] does the source give for CC(C)CC(=O)c1c(O)c(C=O)c2c(c1O)CC[C@@]1(CC[C@H]3C[C@@H]1C3(C)C)O2 [(−)-euglobal-G3] here?
Its value is “exclusively targeted”.

Which results are given for CC(C)CC(=O)c1c(O)c(C=O)c(O)c2c1O[C@@]1(CC2)CC[C@H]2C[C@@H]1C2(C)C [(−)-euglobal-G4]?
competitive blockade of azide probe (−)-11 labeling [4]: blockade of probe (−)-11 labeling for a subset of protein targets in a dose-dependent manner; engagement of K246 in ANXA4 [5]: exclusively targeted

Which “fold increased half-life / diminished rate compared to salicylaldehyde” value [6] does the source give for O=Cc1ccccc1 [benzaldehyde] here?
The value was 10 fold.

With Cc1c(O)c(C=O)c(O)c(C(=O)CC(C)C)c1O [grandinol] as the compound, how does the pKa [7] read?
The pKa was 10.9.

And the “fold diminished rate compared to jensenone” value ([6]; vs jensenone)?
The value was 30 fold.

Which results are given for CC(C)CC(=O)c1c(O)c(C=O)c(O)c(C=O)c1O [jensenone]?
pKa [7]: 10.5; engagement of K35 in TTR [8]: selectively engaged; ligandability of K373 in ABHD12 [9]: 76%; IC50 [10]: 32.6 µM; residual ABHD12 LPS hydrolysis activity ([10]; 100 μM, 1 h, 37 °C, 17:1 LPS substrate): 23%; IC50 [11]: 45.7 µM; formation of high-molecular-weight ABHD12 aggregates [12]: marked reduction in the monomeric form of ABHD12 and a concomitant increase in high-molecular-weight ABHD12 aggregates; levels of monoacylglycerophosphoserine LPS(18:0) [13]: significantly elevated levels; levels of stearic acid FA(18:0) [13]: concurrent reduction; IC50 [14]: 20.9 µM; effect on IDH2 oxidative activity ([14]; 100 μM, 1 h, 37 °C): complete functional inhibition; IC50 [15]: 29.8 µM; IC50 [16]: 21.4 µM; IC50 [17]: > 100 µM; oxidative activity following treatment ([17]; double mutant K299R/K413R-IDH2, 100 μM, 1 h, 20 °C): essentially preserved its oxidative activity; IC50 [18]: 26.2 µM; effect on reductive activity (2-HG production) ([18]; 100 μM, 2 h, 20 °C): fully abolished the reductive activity; IDH2 homodimerization [19]: unexpected induction of IDH2 homodimerization; IC50 [20]: 10.8 µM; inhibitory effect on catalytic activity of PFKM ([20]; 100 μM, 2 h, 37 °C, among the meroterpenoids assessed): most pronounced inhibitory effects; IC50 [21]: > 100 µM

For O=Cc1c(O)cc(O)cc1O [phloroglucinaldehyde], which “fold increased half-life / diminished rate compared to salicylaldehyde” value [6] is on record?
The value was 80 fold.

For COc1c(O)c(C)c(C/C=C(\C)CC/C=C(\C)CC/C=C(\C)CC/C=C(\C)CC/C=C(\C)CC/C=C(\C)CC/C=C(\C)CC/C=C(\C)CC/C=C(\C)CCC=C(C)C)c(O)c1OC [ubiquinol], which “calculated pKa1” value [22] is on record?
Its value is 5.31.

What about the “calculated pKa2” value [22] of the same compound?
The value was 10.86.

Which “ligandability of K24 in PHB2” value [1] does the source give for (+)-euglobal-G2 here?
Its value is 26%.

And the “ligandability of K128 in STMN1” value [2]?
Its value is 67%.

And the “ligandability of K99 in OCIAD2” value ([23]; MDA-MB-231 cells)?
The value was 92%.

And the “ligandability of K99 in OCIAD2” value ([23]; MDA-MB-436 cells)?
Its value is 49%.
